An excerpt weighted towards active compounds, which were near 2.4% of everything screened.
S1P4 antagonist = S1P4 receptor antagonists, primary screen, cell-based; S1P4-expressing cells, antagonist mode, reporter read-out; inhibition, % at 4.98 µM; AID 1510, 2009; 220,000 compounds, 0.26% hits; Sphingosine 1-phosphate receptor 4 (Homo sapiens), O95977; in the data active = inhibition above about 29%;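 note: 0% = wells stimulated with agonist and 100% = vehicle wells without agonist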
NPY Y1 blocker = NPY-Y1 receptor antagonists, primary screen, cell-based; Neuropeptide Y receptor type 1 (Homo sapiens), P25929; HEK293-CNG Y1 cells, membrane potential fluorescence; NPY at EC95, then isoproterenol; 200,000 compounds, 1% hits; inhibition, % at 3.6 µM;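 active = inhibition above the campaign mean inhibition of all tested compounds plus 3 SD, cut at about 20% in these data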;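 note: 0% = DMSO wells given NPY plus isoproterenol and 100% = isoproterenol alone without NPY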
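Assay system: HEK293 Y1/CNG channel cell line; Doses: single compound dose of 3.6 µM, 0.4% DMSO; Timing: dye 3 h, compound 60 min room temperature, stimulation 45 min; Technique: Membrane-potential fluorescent dye readout; Measure: % inhibition of NPY effect.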
S1P4 agonist = S1P4 receptor agonists, primary screen, cell-based; Sphingosine 1-phosphate receptor 4 (Homo sapiens), O95977; S1P4-expressing cell line, agonist reporter assay; activation, % at 4.98 µM; 220,000 compounds, 0.35% hits; AID 1509, 2009; in the data active = activation above about 11%;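 note: 0% = DMSO vehicle and 100% = reference agonist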
NPY Y2 blocker = NPY-Y2 receptor antagonists, primary screen, cell-based | Neuropeptide Y receptor type 2 (Homo sapiens), P49146 | NPY-Y2 expressing cells, antagonist mode | inhibition, % at 2.7 µM | 140,000 compounds, 0.99% hits; in the data active = inhibition above about 17%;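 note: 0% = vehicle with agonist challenge and 100% = reference antagonist with challenge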
Target sequence (P49146 whole entry, looked up): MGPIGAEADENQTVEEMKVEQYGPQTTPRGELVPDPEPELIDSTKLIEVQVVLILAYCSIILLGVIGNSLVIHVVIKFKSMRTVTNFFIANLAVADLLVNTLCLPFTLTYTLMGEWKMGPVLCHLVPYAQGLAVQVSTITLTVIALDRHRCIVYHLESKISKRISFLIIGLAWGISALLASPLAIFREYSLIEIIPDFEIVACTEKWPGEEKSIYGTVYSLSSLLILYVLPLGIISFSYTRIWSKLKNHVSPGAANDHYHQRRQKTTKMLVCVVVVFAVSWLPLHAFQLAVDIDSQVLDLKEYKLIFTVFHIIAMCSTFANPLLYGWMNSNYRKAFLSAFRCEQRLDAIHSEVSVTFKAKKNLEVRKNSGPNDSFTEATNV
NPY2 pot ag = NPY-Y2 potentiators or agonists, primary screen, cell-based; cells expressing NPY-Y2, potentiator/agonist read-out; AID 1359, 2008; Neuropeptide Y receptor type 2 (Homo sapiens), P49146; activation, % at 3.6 µM; 220,000 compounds, 0.45% hits; in the data active = activation above about 27%;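 note: cells stimulated with NPY near EC25 plus isoproterenol at EC100; 0% = vehicle plus submaximal agonist and 100% = vehicle plus saturating agonist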
NPY-Y1 PAM-ag = NPY-Y1 receptor potentiators or agonists, primary screen, cell-based; Neuropeptide Y receptor type 1 (Homo sapiens), P25929; NPY-Y1 expressing cells, potentiator/agonist activation; activation, % at 3.6 µM; 220,000 compounds, 0.37% hits; AID 1304, 2008; in the data active = activation above about 33%, passing the limit was not always enough;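 note: cells stimulated with NPY at EC10 then isoproterenol at EC100; 0% = low agonist plus stimulus and 100% = saturating agonist plus stimulus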
Numbers without * were called inactive; · = no result given.

SMILES | S1P4 antagonist | NPY Y1 blocker | S1P4 agonist | NPY Y2 blocker | NPY2 pot ag | NPY-Y1 PAM-ag
COc1ccc(/C=N/NC(=O)c2sccc2OCc2ccc(F)cc2)cc1OC | 3 | 12 | 1 | 26* | -27 | -21
O=C(OCc1nnc(-c2ccccc2)o1)c1ccc2c(c1)OCCO2 | -20 | 11 | 3 | 20* | -40 | -28
CC(C)(C)OC(=O)NNC(=O)Nc1ccccc1C(F)(F)F | -2 | -1 | -1 | · | -5 | -14
O=C(CSc1nc2ccccc2c(=O)n1Cc1ccco1)N1CCCC1 | -14 | -1 | 3 | · | 1 | -3
COc1ccc(CC(=O)Nc2cc(C)ccc2O)cc1OC | -8 | · | 0 | · | -8 | 15
Cc1ccc(OCC(=O)Nc2ccc([N+](=O)[O-])cn2)cc1C | -25 | 25* | 3 | 9 | -8 | -33
C=CC[n+]1c(-c2ccc(OCC)cc2)csc1NNC(=O)Nc1ccccc1 | -6 | -14 | -1 | 1 | 81* | 95*
N#Cc1c(N2CCOCC2)nc(-c2ccco2)c2c1CCCC2 | -8 | 1 | 1 | 2 | 13 | -1
O=c1[nH]c2ccc(Cl)cc2c(O)c1-c1ccccc1 | -11 | 3 | 1 | 18* | 1 | 13
COc1ccc(C2=Nn3c(nnc3-c3ccccc3OC)SC2)cc1OC | 6 | 30* | -3 | 30* | -32 | -75
COc1ccc(CCNC(=O)Cn2c(-c3nonc3N)nc3ccccc32)cc1OC | 5 | 10 | 0 | 5 | 0 | -9
N=c1c(C(=O)NCc2ccc(F)cc2)cc2c(=O)n3ccccc3nc2n1CCCN1CCOCC1 | -29 | -1 | 14* | 6 | 25 | 23
COc1cc2c(cc1OC)CN(c1nc(CN3CCCCC3)nc3sc4c(c13)CCCC4)CC2 | 0 | 23* | 0 | 20* | -15 | -69
O=C(Nc1ccc(F)cc1)N1CCc2ccccc2C1 | -13 | 0 | 0 | · | 3 | 14
O=C(c1ccccc1)N(NC(=O)C(O)(c1ccccc1)c1ccccc1)c1cccc(F)c1 | -2 | 53* | 3 | 31* | -4 | -44
CCOc1cc(C2NC(=S)NC(C)=C2C(=O)Nc2ccccc2)ccc1O (configuration not stated) | -14 | · | 0 | · | 18 | 11
OC(COc1cccc2ccccc12)CN1CCCC1 (configuration not stated) | 8 | -15 | 0 | 3 | 94* | 99*
O=C(NC1CCCC1)C(c1cccs1)N(CC1CCCO1)C(=O)Cc1cccs1 (configuration not stated) | -11 | 26* | -2 | 18* | -14 | -14
N#Cc1ccc(CSc2nnc(Cc3cccs3)n2Cc2ccco2)cc1 | 2 | 23* | -2 | 17 | -23 | -34
CCO[C@H]1OC(C(=O)NCc2ccccc2)=C[C@@H](c2ccc(C(F)(F)F)cc2)[C@@H]1CCCO | 14 | -8 | -1 | · | 11 | 37*
CCNc1nc(ON=C(C)C)nc(N(C)C)n1 | -19 | 1 | 1 | 1 | 2 | 6
CC1CC(C)CN(c2ncc3c(n2)CC(c2ccccc2)CC3=O)C1 (configuration not stated) | 9 | 31* | 2 | 24* | -11 | -14
Cc1ccccc1C(=O)N1CCC(C(=O)N2CCN(S(=O)(=O)c3ccccc3F)CC2)CC1 | -7 | -2 | 1 | · | -19 | 6
O=C(NCc1cccs1)C1CC(c2ccc(Cl)cc2)=NO1 (configuration not stated) | 2 | 0 | 0 | · | -10 | -13
COc1ccc(Nc2nc(N3CCCCC3)c3ccccc3n2)cc1 | -5 | 34* | -1 | 41* | -2 | -44
SMILES | S1P4 antagonist | NPY Y1 blocker | S1P4 agonist | NPY Y2 blocker | NPY2 pot ag | NPY-Y1 PAM-ag
Cc1ccc(Nc2nc(N3CCOCC3)c3ccccc3n2)cc1 | 6 | 23* | -1 | 8 | -53 | -38
COc1ccc(/C=C2\SC(=S)N(CC3CCCO3)C2=O)cc1 (configuration not stated) | -1 | · | 1 | · | 10 | 11
CC(/C=C/C=C/c1ccccc1)=N/NC(=O)c1ccc2c(c1)OCCO2 | 11 | · | 0 | · | -26 | -2
COc1ccccc1NS(=O)(=O)c1cc(NC(=O)Nc2ccccc2)ccc1N1CCCCC1 | 28 | -9 | -1 | 1 | 46* | 58*
Cc1ccc(C(C)C)c(OCC(O)CN2CCOCC2)c1 (configuration not stated) | -15 | -13 | 0 | 1 | 76* | 89*
CCOC(=O)C1=C(O)C(=O)N(CCCn2ccnc2)C1c1ccc(OC)cc1 (configuration not stated) | -17 | 3 | -1 | · | -9 | -6
CCN(NC(=O)C(O)(c1ccc(F)cc1)c1ccc(F)cc1)C(=O)c1ccccc1 | 6 | 23* | 1 | 25* | -26 | -20
N#CC1C(C#N)N2CCCN2C1c1ccc(Br)cc1 (configuration not stated) | 2 | · | 1 | · | 13 | 1
COc1cc(S(=O)(=O)N2CCN(Cc3ccc4c(c3)OCO4)CC2)c(C)cc1C | -17 | 15 | 0 | 6 | -6 | -16
COc1ccc(-c2nnc(SCc3c(C)noc3C)o2)cc1 | 4 | 6 | -3 | · | 0 | -9
Cc1nn(-c2ccc(F)cc2)c2sc(C(=O)O)cc12 | -5 | 23* | 1 | 19* | -26 | -36
OC(CNC1Cc2ccccc2C1)COc1ccc(F)cc1 (configuration not stated) | -2 | · | 0 | · | 74* | 85*
COc1cccc(C(=O)N2CCN(Cc3nc(CC4CC4)no3)CC2)c1 | 4 | · | 0 | · | -2 | 20
N#Cc1nc(COc2ccc(Br)cc2)oc1N1CCCC1 | 19 | 27* | 1 | 22* | -49 | -23
O=C(CCc1ccc(S(=O)(=O)NCc2ccccc2)cc1)NCc1ccc2c(c1)OCO2 | -4 | -2 | 0 | 13 | -1 | 13
CCc1ccc(-c2nc(CN3CCC(C(=O)N4CCN(c5ccccc5)CC4)CC3)c(C)o2)cc1 | -3 | 47* | -3 | 31* | -28 | -75
CSC1=NCCN1C(=O)c1ccc(S(=O)(=O)N2CCCCC2)cc1 | -6 | 2 | 166* | 2 | 15 | 8
CC1CN(CC(O)COc2ccccc2C(C)(C)C)CC(C)O1 (configuration not stated) | 2 | -15 | -1 | 1 | 84* | 100*
O=S(=O)(Nc1ncnc2sc3c(c12)CCC3)c1ccc(Cl)s1 | -18 | -13 | 2 | -1 | 46* | 52*
CC(C)C(=O)O/N=C(\N)c1ccc(Oc2ccc(Cl)cc2)c([N+](=O)[O-])c1 | 9 | · | -1 | · | -23 | 4
